Screening results deposited in PubChem by The Scripps Research Institute Molecular Screening Center.
Rows were chosen to be rich in hits. Some 1.8% of all compounds tested hit in one or more screens of this group.
Tn7 DDE FP – inhibitors of Tn7 peptide binding to fibrin DD(E), primary screen, biochemical, fluorescence polarization, human fibrin, Tn7 probe | Fibrinogen beta chain (Homo sapiens), P02675 | FP displacement of FITC-Tn7 peptide from fibrin DD(E); 0% = median of compound wells per plate | inhibition, % at 8.3 µM | 370,000 compounds, 0.13% hits;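 active = inhibition above the mean of compounds falling within the control limits plus 3 SD of them, cut at about 14% in these data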;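 note: 0% = plate median of compound wells and 100% = 10 µM Aha-Tn7 peptide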
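Test system – human fibrin DD(E) · Times – 10 min preincubation, 3 h with tracer, room temperature · Detection – fluorescence polarization of the labelled Tn7 tracer · Measure – percent inhibition normalized to high-control wells · Benchmarks – high control wells with 10 µM unlabelled Aha-Tn7 peptide (full inhibition) · Repeats – singlicate testing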
Tn6 DDE FP – inhibitors of Tn6 peptide binding to fibrin DD(E), primary screen, biochemical, fluorescence polarization, human fibrin, Tn6 probe. Fibrinogen beta chain (Homo sapiens), P02675. Fibrin DD(E) TRITC-Tn6 fluorescence polarization displacement. inhibition, % at 8.3 µM. 370,000 compounds, 0.21% hits;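 active = inhibition above a per-campaign cutoff: mean of compounds within control limits plus 3 SD, cut at about 15% in these data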;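 note: 0% = median of all compound wells on the plate and 100% = blocking peptide control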
HTRA1 inh – HTRA1 serine protease inhibitors, primary screen, biochemical, fluorescence polarization, HTS; recombinant HTRA1, FP-rhodamine activity-based probe; AID 504803, 2011; inhibition, % at 5.96 µM; 340,000 compounds, 0.5% hits; in the data active = inhibition above about 36%;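 note: 0% = enzyme with DMSO and 100% = wells lacking enzyme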
SIAE primary – human SIAE inhibitors, primary screen, biochemical, fluorescence polarization, FP-Rh probe, 1536-well HTS; Sialate O-acetylesterase (Homo sapiens), Q9HAT2; SIAE FP-Rh probe binding; inhibition, % at 9.66 µM; 370,000 compounds, 0.69% hits;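 active = inhibition above a cutoff: mean of compounds within the control limits plus 3 SD of those, cut at about 17% in these data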;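 note: 0% = plate median of compound wells and 100% = probe without SIAE protein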
Target sequence (Q9HAT2 whole entry, looked up): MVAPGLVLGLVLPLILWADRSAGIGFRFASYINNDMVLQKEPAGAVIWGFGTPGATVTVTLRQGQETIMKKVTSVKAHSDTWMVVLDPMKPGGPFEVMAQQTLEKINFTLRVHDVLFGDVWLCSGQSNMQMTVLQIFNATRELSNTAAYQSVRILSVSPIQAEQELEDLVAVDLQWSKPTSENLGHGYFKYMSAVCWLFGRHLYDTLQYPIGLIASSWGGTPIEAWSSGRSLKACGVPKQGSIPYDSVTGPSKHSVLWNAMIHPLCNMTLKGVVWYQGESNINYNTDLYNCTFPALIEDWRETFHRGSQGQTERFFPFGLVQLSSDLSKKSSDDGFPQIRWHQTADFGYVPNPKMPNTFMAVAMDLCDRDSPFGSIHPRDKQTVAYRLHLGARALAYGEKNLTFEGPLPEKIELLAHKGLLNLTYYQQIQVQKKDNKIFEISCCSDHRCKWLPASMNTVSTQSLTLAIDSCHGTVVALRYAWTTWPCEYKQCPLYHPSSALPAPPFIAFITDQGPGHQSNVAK
TCR CD3 inh – inhibitors of human TCR-CD3 interaction, primary screen, biochemical, fluorescence, TAMRA-labeled TCR probe; T-cell receptor (TCR); inhibition, % at 9.4 µM; 360,000 compounds, 0.37% hits;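 note: recombinant mutant TCR 2C K166C tagged with TAMRA read by polarization; 0% = receptor in buffer alone and 100% = receptor with positive control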
ABHD4 inh – ABHD4 inhibitors, primary screen, biochemical, fluorescence polarization, mouse | AID 720543, 2013 | 370,000 compounds, 0.54% hits | inhibition, % at 8.92 µM | (Lyso)-N-acylphosphatidylethanolamine lipase (Mus musculus), Q8VD66 | purified mABHD4, FP-Rh probe fluorescence polarization;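 active = inhibition exceeding the mean over every tested compound plus 3 SD, cut at about 30% in these data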;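 note: 0% = plate median of compound wells and 100% = S159A mutant with DMSO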
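System: mouse ABHD4 enzyme, wild type / Medium: HEPES pH 7.0, NaCl, Pluronic buffer / Reagent: FP-Rh activity-based fluorescent probe / Control set: S159A mutant high control, sample median low control / Detection: fluorescence polarization with parallel and perpendicular emission, 525/598 nm / Schedule: 45 min + 60 min at 25 °C / Compound dosing: 8.92 µM, single dose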
BSA TAMRA ctr – compounds interfering with TAMRA-BSA probe, counter-screen for TCR-CD3 interaction inhibitor project, biochemical, fluorescence, TAMRA-labeled BSA | shares compounds with TCR CD3 inh | AID 652035, 2013 | inhibition, % at 9.4 µM | 1,200 compounds, 10% hits | TAMRA-labeled BSA probe fluorescence counterscreen; in the data active = inhibition above about 23%;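 note: 0% = buffer low control and 100% = reference high control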
TCR-CD3 inh conf – TCR-CD3 interaction inhibitors, retest, confirmation, biochemical, fluorescence, TAMRA-labeled TCR probe. shares compounds with TCR CD3 inh. TAMRA-labeled TCR probe fluorescence binding assay. inhibition, % at 9.4 µM. 1,200 compounds, 48% hits
The depositor's hits bear a star; nt = not tested or not shown. Cut-off read from the data, not from the text of the source, unless noted: active = inhibition above about 19%; inactive = the rest.

SMILES	Tn7 DDE FP	Tn6 DDE FP	HTRA1 inh	SIAE primary	TCR CD3 inh	ABHD4 inh	BSA TAMRA ctr	TCR-CD3 inh conf
C[C@H]1O[C@@H](n2c3ccc(Cl)cc3c3ccc4c5cc(Cl)ccc5[nH]c4c32)[C@H](O)[C@H](O)[C@H]1O	0	-3	nt	-21	nt	8	nt	nt
COC[C@@H](O)[C@H]1OCc2cc(OC)ccc2[C@@H]1/C=C/c1ccccc1	7	-2	nt	0	3	2	nt	nt
Cc1ccc(C(=O)NCCCC(=O)O)o1	8	-1	0	-5	41*	-9	1	1
CCOc1ccc(NC(=O)CN(C)C(=O)c2c(C)nn(-c3ccc(F)cc3)c2Cl)cc1OCC	1	7	-5	-4	6	-4	nt	nt
O=C(COC(=O)c1cc(-c2cccs2)nn1-c1ccccc1)Nc1ccc(F)c([N+](=O)[O-])c1	3	-2	-44	-59	21*	-24	0	2
Oc1ccc(-c2cn3c(n2)SCC3)cc1O	4	-1	33	7	38*	23	-7	33*
NC(=O)CC1Nc2cccc3cccc(c23)NC1=O (stereo not drawn)	5	-4	19	13	16	19	nt	nt
Cc1ccc(SCc2cc(=O)[nH]c(N3CCOCC3)n2)cc1	-3	4	3	2	19*	0	5	2
CC(=O)N1CCN(C(=O)CCn2nnc3ccccc32)CC1	-3	-3	nt	2	nt	3	nt	nt
O=C(NCCCN1CCc2ccccc2C1)Nc1ccc(Br)cc1	-1	11	1	-9	2	1	nt	nt
Cc1cccc(-c2cccc3c4c([nH]c23)[C@@H]2C[C@H](N(C)C(=O)C3CCCCC3)[C@H]([C@H](C)O)CN2CC4)c1	-9	3	nt	-6	nt	2	nt	nt
CC[C@H](C)/C=C(C)/C=C/c1cc2c(cn1)C(=O)[C@@](C)(OC(C)=O)C(O)=C2Cl	-2	0	nt	12	1	10	nt	nt
COC(=O)C1=C(C)N(Cc2cccc(C(F)(F)F)c2)C(=NCC2CC2)NC1c1ccccc1C(F)(F)F (stereo not drawn)	-2	0	nt	9	11	14	nt	nt
C/C(=N\NC(=O)CSc1nc2ccccc2o1)c1ccc(O)cc1	-4	-5	32	5	12	-2	nt	nt
O=S(=O)(NCc1ccc(Cl)c(Cl)c1)c1cc(Cl)ccc1N1CC[C@@H](O)C1	-3	-7	nt	-4	-1	-24	nt	nt
Cc1c(OC(C(=O)O)c2ccccc2)ccc2c1oc(=O)c1ccccc12 (stereo not drawn)	-2	-13	-8	-9	19*	-2	2	0
Cc1ccc(S(=O)(=O)N2CCC(C(=O)NNC(=O)c3ccccc3O)CC2)cc1	-6	5	20	-2	52*	6	-5	36*
Cn1cccc1CC(=O)N/N=C/C=C/c1ccco1	0	2	8	4	20*	6	-11	10
O=C(NNC(=O)c1nn(-c2ccc(F)cc2)ccc1=O)Nc1cccc(Cl)c1	6	9	nt	10	34*	1	-14	26*
Cc1cccc(N=C2NC(=O)/C(=C/c3cccn3C)S2)c1C	2	9	5	-18	-2	-3	nt	nt
O=C(OCc1cn(Cc2cccc(F)c2)nn1)N1CCCCC1	4	3	nt	5	nt	0	nt	nt
Cc1nc(Cl)c2c(n1)NC1=C(O2)C(=O)CCC1	13	-5	17	3	37*	6	29*	30*
COc1cc(Br)c(/C=C/c2ccc3cccc(O)c3n2)cc1OC	3	-3	10	8	0	9	nt	nt
O=c1c2c(-c3ccccc3)csc2ncn1/N=C/c1cccc([N+](=O)[O-])c1O	-4	2	3	1	29*	14	-14	31*
CCOC(=O)c1[nH]c2ccc(Br)cc2c1NC(=O)CCN1CCOCC1	7	-5	5	-3	-3	-12	nt	nt
SMILES	Tn7 DDE FP	Tn6 DDE FP	HTRA1 inh	SIAE primary	TCR CD3 inh	ABHD4 inh	BSA TAMRA ctr	TCR-CD3 inh conf
NC(=O)c1nsc(C(=O)N(CC(=O)NCc2ccccc2)c2ccc(F)cc2)c1N	6	1	-3	0	36*	1	3	5
NC(=S)N=Nc1c(O)[nH]c2ccc(F)cc12	1	4	7	-4	-3	9	nt	nt
COc1ccc(C(=O)OCC(=O)c2ccc(C3CCCCC3)cc2)cc1	0	5	-8	2	6	1	nt	nt
Cc1cc(C(=O)N/N=C/c2cc(Br)cc([N+](=O)[O-])c2O)c2ccccc2n1	-2	3	11	14	41*	44*	-10	43*
COC(=O)[C@]12C[C@H](CC(=O)NCc3cccc4ccccc34)C(=O)N(Cc3ccc(Cl)cc3Cl)C1=C[C@H](C1CCCC1)O[C@@H]2C	0	5	nt	-6	nt	-3	nt	nt
O=C(OCC(=O)N1CCc2ccccc21)c1c2c(nc3ccccc13)CCCC2	2	2	-48	-9	44*	-4	1	4
COc1cc2[nH]c(=S)n(NC(=O)c3ccccc3)c(=O)c2cc1OC	5	-5	3	0	6	-5	nt	nt
O=C(Nc1ccc(Cl)c(Cl)c1)c1cccc(S(=O)(=O)NCc2cccnc2)c1	-11	-12	-117	-90	33*	-58	2	10
CC(C)C1O/C(=N/C(=O)Nc2ccc(Cl)c(Cl)c2)NC1=O (stereo not drawn)	-1	-13	-20	-105	35*	-59	1	4
O=C(CSc1nc2ccccc2s1)Nc1ccc2c(c1)oc1ccccc12	7	4	-15	7	24*	-10	0	3
